In ChEMBL document CHEMBL1123876, “Effect of reductive alkylation of lysine in positions 6 and/or 8 on the histamine-releasing activity of luteinizing hormone-releasing hormone antagonists” (1987) one finds Antiovulatory activity and EC50 data, which are given here for nine compounds.

Values after ≈ are worked out from the molar mass of the structure shown. *1 amine or outer side, *2 acyl side, *3 side chain or, on linkers, in order; H or OH if unused. Where a SMILES comes first, the peptide text is derived from it. [ ]: non-standard residue; d: D form. X1 = O=C([C@@H](CCCCNC1CCCC1)N[*:1])[*:2]; X2 = O=C([C@H](CCCCNC1CCCC1)N[*:1])[*:2]; d2Nal = N[C@H](Cc1ccc2ccccc2c1)C(=O)O

Holding throughout (format): functional
For experiment [1], the species on record is Rattus norvegicus. The experiment is described as follows: Antiovulatory activity in rat was expressed as percentage of (8) rats blocked at 3 ug/mL. The essentials:
(§1)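 Standard antiovulatory assay in Sprague-Dawley rats; analogue given in a 40% propane-1,2-diol/0.9% saline vehicle.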

For experiment [2], the species on record is Rattus norvegicus. The experiment is described as follows: In vitro histamine releasing activity in rat peritoneal cells. The settings on record: read-out: ED50 (the source's name). An outline of the steps:
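Peritoneal cells from male Sprague-Dawley rats exposed in vitro to each analogue in a standard histamine-release assay. ED50 for histamine release is reported in μg/mL as mean ± standard error.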

The species named for experiment [3] is Rattus norvegicus. The experiment is described as follows: Antiovulatory activity in rat was expressed as percentage of (10) rats blocked at 3 ug/mL. Further details: unit: %. An outline of the steps: as §1
The species entered for experiment [4] is Rattus norvegicus. The experiment is described as follows: Antiovulatory activity in rat was expressed as percentage of rats blocked at 1 ug/mL (number of rats). The essentials:
as §1

The species named for experiment [5] is Rattus norvegicus. The experiment is described as follows: Antiovulatory activity in rat was expressed as percentage of (9) rats blocked at 3 ug/mL. An outline of the steps:
as §1

The species entered for experiment [6] is Rattus norvegicus. The experiment is described as follows: Antiovulatory activity in rat was expressed as percentage of (9) rats blocked at 6 ug/mL. The essentials:
as §1

With `CCCC(CCC)NCCCC[C@H](NC(=O)[C@H](Cc1ccccc1)NC(=O)[C@@H](CCCN=C(N)N)NC(=O)[C@H](Cc1ccc(O)cc1)NC(=O)[C@H](CO)NC(=O)[C@@H](Cc1ccccc1)NC(=O)[C@@H](Cc1ccccc1)NC(=O)[C@@H](Cc1ccc2ccccc2c1)NC(C)=O)C(=O)N1CCC[C@H]1C(=O)N[C@H](C)C(=O)O`, the Antiovulatory activity in experiment [1] is 0. Moreover, the EC50 in experiment [2] turned out to be 4.6 µg/mL (≈ 3.07 µM).
In experiment [3], `CC(=O)N[C@H](Cc1ccc2ccccc2c1)C(=O)N[C@H](Cc1ccccc1)C(=O)N[C@H](Cc1ccccc1)C(=O)N[C@@H](CO)C(=O)N[C@@H](Cc1ccc(O)cc1)C(=O)N[C@H](CCCN=C(N)N)C(=O)N[C@@H](Cc1ccccc1)C(=O)N[C@@H](CCCCNCc1ccc(C)cc1)C(=O)N1CCC[C@H]1C(=O)N[C@H](C)C(=O)O` displayed an Antiovulatory activity of 10. Further, in experiment [2], the EC50 was determined as 33 µg/mL (≈ 21.9 µM).
For `CC(=O)N[C@H](Cc1ccc2ccccc2c1)C(=O)N[C@H](Cc1ccccc1)C(=O)N[C@H](Cc1ccccc1)C(=O)N[C@@H](CO)C(=O)N[C@@H](Cc1ccc(O)cc1)C(=O)N[C@H](CCCCNC1CCCCC1)C(=O)N[C@@H](Cc1ccccc1)C(=O)N[C@@H](CCCCNC1CCCCC1)C(=O)N1CCC[C@H]1C(=O)N[C@H](C)C(N)=O`, in that order: 38 and 5.86 µg/mL (≈ 3.81 µM).
As to `CC(=O)N[C@H](Cc1ccc2ccccc2c1)C(=O)N[C@H](Cc1ccccc1)C(=O)N[C@H](Cc1ccccc1)C(=O)N[C@@H](CO)C(=O)N[C@@H](Cc1ccc(O)cc1)C(=O)N[C@H](CCCN=C(N)N)C(=O)N[C@@H](Cc1ccccc1)C(=O)N[C@@H](CCCCNCC(C)(C)C)C(=O)N1CCC[C@H]1C(=O)N[C@H](C)C(=O)O`, the Antiovulatory activity in experiment [4] turned out to be 50; in experiment [5], 89. Further, the EC50 in experiment [2] was determined as 4.68 µg/mL (≈ 3.18 µM).
In experiment [3], `CC(=O)N[C@H](Cc1ccc2ccccc2c1)C(=O)N[C@H](Cc1ccccc1)C(=O)N[C@H](Cc1ccccc1)C(=O)N[C@@H](CO)C(=O)N[C@@H](Cc1ccc(O)cc1)C(=O)N[C@H](CCCN=C(N)N)C(=O)N[C@@H](Cc1ccccc1)C(=O)N[C@@H](CCCCNCc1c(C)cc(C)cc1C)C(=O)N1CCC[C@H]1C(=O)N[C@H](C)C(=O)O` had an Antiovulatory activity of 10. The EC50 in experiment [2] came to 4.73 µg/mL (≈ 3.08 µM).
Turning to `CCCC(CCC)NCCCC[C@H](NC(=O)[C@H](Cc1ccccc1)NC(=O)[C@@H](CCCCNC(CCC)CCC)NC(=O)[C@H](Cc1ccc(O)cc1)NC(=O)[C@H](CO)NC(=O)[C@@H](Cc1ccccc1)NC(=O)[C@@H](Cc1ccccc1)NC(=O)[C@@H](Cc1ccc2ccccc2c1)NC(C)=O)C(=O)N1CCC[C@H]1C(=O)N[C@H](C)C(N)=O`, the Antiovulatory activity is 0 in experiment [3] and 56 in experiment [6]. Further, the EC50 in experiment [2] is 21.9 µg/mL (≈ 14 µM).
`CCCCC(CCCC)NCCCC[C@H](NC(=O)[C@H](Cc1ccccc1)NC(=O)[C@@H](CCCCNC(CCCC)CCCC)NC(=O)[C@H](Cc1ccc(O)cc1)NC(=O)[C@H](CO)NC(=O)[C@@H](Cc1ccccc1)NC(=O)[C@@H](Cc1ccccc1)NC(=O)[C@@H](Cc1ccc2ccccc2c1)NC(C)=O)C(=O)N1CCC[C@H]1C(=O)N[C@H](C)C(N)=O`: in experiment [2], the EC50 was more than 300 µg/mL. Also, the Antiovulatory activity in experiment [6] turned out to be 0.
On to `CC(=O)N[C@H](Cc1ccc2ccccc2c1)C(=O)N[C@H](Cc1ccccc1)C(=O)N[C@H](Cc1ccccc1)C(=O)N[C@@H](CO)C(=O)N[C@@H](Cc1ccc(O)cc1)C(=O)N[C@H](CCCCNC(C)C)C(=O)N[C@@H](Cc1ccccc1)C(=O)N[C@@H](CCCCNC(C)C)C(=O)N1CCC[C@H]1C(=O)N[C@H](C)C(N)=O`, for which the EC50 in experiment [2] was 6.48 µg/mL (≈ 4.45 µM). The compound also showed an Antiovulatory activity in experiment [5] of 89.
With `CC(=O)N[C@H](Cc1ccc2ccccc2c1)C(=O)N[C@H](Cc1ccccc1)C(=O)N[C@H](Cc1ccccc1)C(=O)N[C@@H](CO)C(=O)N[C@@H](Cc1ccc(O)cc1)C(=O)N[C@H](CCCCNC1CCCC1)C(=O)N[C@@H](Cc1ccccc1)C(=O)N[C@@H](CCCCNC1CCCC1)C(=O)N1CCC[C@H]1C(=O)N[C@H](C)C(N)=O` (Ac-[d2Nal][dF][dF]SY[X1]F[X2]P[dA]-NH2), in experiment [3], the Antiovulatory activity was 70. Further, in experiment [2], the EC50 came to 6.1 µg/mL (≈ 4.04 µM).
